PolyA inhibitor: inhibitors of polyadenylation in S. cerevisiae; S. cerevisiae SKY197-pL101 polyadenylation reporter, beta-gal luminescence; efflux-impaired pdr1/pdr3 knockout yeast; score 100 = 6 SD above DMSO; activity score, % at 12 µM; 0.02% of 300,000 active; AID 1875;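 active = lowest replicate activity score at least 50, where 100 means six control SD above control mean; inconclusive = lowest score under 50 but half or more replicates reach 50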;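 note: yeast exposed to compound for 9 h at 30 °C; higher score means more reporter readthrough which indicates perturbed polyadenylation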
CSC inhib: blocks cancer stem cells. AID 2717. inhibition, % at 7.5 µM. cancer stem cell-like cells viability, luminescence. 1.1% of 300,000 active; in the data active = inhibition above about 75%; inconclusive = no clear call, values can overlap the other calls; tested in HMLE shEcad cells
T cruzi inh: T. cruzi replication inhibition; T. cruzi beta-gal in NIH3T3, luminescence, 90 h; inhibition, % (no concentration beside the values); 1.4% of 300,000 active;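 active = mean inhibition across valid replicates above about 55%, limit read from the data; inconclusive = mean below that limit but half or more replicates reach it; inactive = mean below it, under half of replicates reach it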;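 note: signal also drops with host cell toxicity which is not excluded here; higher percent means less beta-gal luminescence so fewer parasites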
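System: mouse NIH/3T3 fibroblasts infected with β-gal-expressing T. cruzi Tulahuen C4 / Input: NIH/3T3 cells, 5,000 per well / Buffer or medium: Low-serum DMEM with 2% FBS / Probe or stimulus: 5000 reporter trypomastigotes per well / Schedule: ≥90 h infection period, 3 h prior cell attachment / Measured by: GalScreen luminescence, 60 min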
HIF act: HIF pathway transcriptional activation; AID 1910; U2OS HRE-luciferase reporter, luminescence; normalized: DMSO 0%, desferrioxamine 100%; activation, % at 7.5 µM (by protocol); 0.32% of 300,000 active;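 active = mean activation of at least 10% of the iron chelator positive control signal, with at least half of replicates also reaching 10%; inconclusive = mean and replicate majority disagree about reaching 10%; inactive = mean and most replicates under 10%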
Calb FLC: affects C. albicans growth with fluconazole; C. albicans CaCi-2 (fluconazole-resistant clinical isolate) + fluconazole, Alamar Blue growth, 48 h; growth inhibition, % (concentration not given with the values); 0.57% of 300,000 active; AID 1979;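 active = growth inhibition above about 58% in most replicates, limit read from the data, passing the limit was not always enough; inconclusive = exactly half the replicates above a set limit; inactive = most replicates below a set limit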;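 note: all wells also contain fluconazole at 8 µg/ml as a sub-toxic cotreatment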
Beta cell apopt: blocks beta cell apoptosis | INS-1E cytokine-induced death, ATP luminescence, 48 h; percent of positive-control rescue, neutral wells zero | 0.8% of 300,000 active | protection from apoptosis, % (no concentration beside the values);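 active = Every replicate reaches about 75%, or at least half do and their mean reaches it too, limit read from the data; inconclusive = At least half of replicates reach the limit but their mean does not; inactive = Under half of replicates reach the limit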;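 note: higher means more ATP so stronger rescue from cytokine killing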
Of the large screens only hits and unclear results are named; the others gave an inactive call. Shown are actives, neighbours in structure and some others; about 3.1% of the full set was active somewhere.

Cc1nn(C)cc1CN1CCCC(C(=O)c2ccc(-c3ccccc3)cc2)C1 (stereo not drawn)	T cruzi inh 62
Cn1ccnc1C(=O)c1cc(SCC(=O)NC2CC2)nc2ccccc12	none
CCCCOc1ccc(C(=O)N2CCN(c3ccc(N4CCOCC4)nn3)CC2)cc1	none
CC1CN(C(=S)NC(=O)c2cccc([N+](=O)[O-])c2)CC(C)O1 (stereo not drawn)	none (no result: Beta cell apopt)
Cc1c(-c2cccc(Cl)c2)nc2ccccc2c1C(=O)OCC(=O)Nc1ccc2c(c1)OCO2	CSC inhib 155, T cruzi inh 55
O=C(Nc1cc(Sc2ccccn2)cc([N+](=O)[O-])c1)c1cccc(Cl)c1	T cruzi inh 58.6, Calb FLC 113.3
C/C(=N\O)c1ccc(Cl)cc1Cl	none
Cc1cc(C)nc(N/N=C/C2=C(O)CC(c3ccccc3)CC2=O)n1 (stereo not drawn)	HIF act 22
CC(=O)Nc1ccc(-c2csc(NC(=O)CCCc3cccs3)n2)cc1	CSC inhib 75
O=C(NCC(c1cccnc1)N1CCN(c2ccc(F)cc2)CC1)c1ccc(F)cc1 (stereo not drawn)	T cruzi inh 59.6
O=C(N/N=C/c1cc2cc3c(cc2nc1Cl)OCO3)c1ccncc1	HIF act 345
CC1CN(c2ccc([N+](=O)[O-])c(NCCOc3ccccc3)c2)CC(C)N1 (stereo not drawn)	none
Cc1ccc(NC(=O)c2nc(S(=O)(=O)Cc3ccccc3)ncc2Cl)cc1	CSC inhib 103.9, Beta cell apopt 109.1
CCCOc1cccc(C2C(C(=O)c3ccco3)=C(O)C(=O)N2CCCn2ccnc2)c1 (stereo not drawn)	HIF act 39 (no result: Beta cell apopt)
O=C(CCc1ccccc1F)N1CCN(c2ccc(C(F)(F)F)cn2)CC1	none
CCCC(=O)NC(=S)NNC(=O)c1ccc([N+](=O)[O-])cc1	Calb FLC 76
COc1cccc2c1Oc1ncccc1N(C(=O)CCC(=O)NCc1ccccc1F)C2	Calb FLC inconclusive (no result: HIF act)
COc1ccc(C(=O)/C=C/c2ccc(OC)c(Cn3nnc4ccccc43)c2)cc1	CSC inhib 76.9
CCCCCCSc1nnc2[nH]c(=O)cc(N)n12	Calb FLC 94
CCC1CCCCN1C(=O)Cn1c(=O)n(CCCC(=O)NCc2ccco2)c(=O)c2sccc21 (stereo not drawn)	none
O=C(CNc1ccc(F)cc1)N/N=C/c1c(O)ccc2ccccc12	Beta cell apopt 81.0
O=C(COc1ccccc1Cl)NCCCNC(=O)c1cnccn1	none (no result: CSC inhib)
CCOC(=O)c1c(NC(=O)c2nn(CC)cc2Br)sc2c1CCCCC2	CSC inhib 85
O=C(Nc1nonc1NC(=O)c1cccs1)c1cccs1	Calb FLC 85
O=C(c1ccc([N+](=O)[O-])s1)N1CCCc2ccccc21	none
O=C(O)c1ccc(S(=O)(=O)/N=C2\C=C(Nc3ccccc3F)C(=O)c3ccccc32)cc1	CSC inhib 104, Beta cell apopt 99
Cc1ccc(NC(=O)C(=Cc2ccc(C(=O)O)cc2)C(=O)Nc2ccc(C)cc2C)c(C)c1	CSC inhib 159
Cc1ccc(C(=O)OCC(=O)N(Cc2ccccc2)C(C)C)cc1C	none (no result: PolyA inhibitor, T cruzi inh, HIF act, Calb FLC)
COc1ccc(Cl)cc1N1C(=O)CC(N2CCN(S(=O)(=O)c3ccccc3F)CC2)C1=O (stereo not drawn)	none (no result: PolyA inhibitor, T cruzi inh, HIF act, Calb FLC)
O=[N+]([O-])c1cc(S(=O)(=O)C(F)(F)F)ccc1Sc1nc2ccccc2s1	CSC inhib 101, Calb FLC 111
O=Nc1c(O)n(Cc2ccc(Cl)cc2Cl)c2ccccc12	CSC inhib 112.6
Clc1ccccc1Cn1c(/C=C/c2ccco2)nc2ccccc21	CSC inhib 112
CN(CC(=O)Nc1cccc(F)c1)C(=O)CN1C(=O)C2CCCCC2C1=O (stereo not drawn)	none (no result: PolyA inhibitor, CSC inhib, T cruzi inh, HIF act, Calb FLC)
COc1cc(CNCc2ccncc2)cc(Br)c1OCc1ccccc1F	T cruzi inh 55
COc1ccc(C(=O)CC(CC(=O)c2ccc(OC)cc2)C(=O)O)cc1	none
CC1CN(c2ccc([N+](=O)[O-])c(NCCOc3ccc(Cl)cc3)c2)CC(C)N1 (stereo not drawn)	CSC inhib 108
CC(C)c1nnc(NC(=O)C2CCN(C(=O)Nc3ccccc3)CC2)s1	none (no result: CSC inhib)
C/C(Cl)=C/Cc1c(C)[nH]c2ccc(C)cc2c1=O	T cruzi inh 71, Calb FLC inconclusive
O=C(CCC(=O)N1CCOc2ccc(Cl)cc21)NCCCN1CCC(Cc2ccccc2)CC1	none
Cc1cc(OCC(=O)N(C)Cc2ccccc2)ccc1Cl	Beta cell apopt 109.5
COc1ccc(CCn2c(C)cc3c(c2=O)C(c2ccc4c(c2)OCO4)C(C#N)=C(N)O3)cc1OC (stereo not drawn)	Calb FLC 109
CCNc1nnc(SCC(=O)N2c3ccccc3NC(=O)CC2C)s1 (stereo not drawn)	none (no result: PolyA inhibitor, CSC inhib, T cruzi inh, HIF act, Calb FLC)
COc1ccc2cc(C(c3nnnn3C(C)(C)C)N3CCc4ccccc4C3)c(=O)[nH]c2c1 (stereo not drawn)	none (no result: PolyA inhibitor, T cruzi inh, HIF act, Calb FLC)
CSc1ccccc1-c1nc(-c2ccncc2)no1	none
O=[N+]([O-])c1c(C(Cl)Cl)nn(-c2ccc(Cl)cc2)c1N1CCCCC1	Calb FLC 80.8 (no result: HIF act)
Cc1nn(-c2ccccc2)c(Cl)c1/C=N/Nc1nc2ccccc2n1C	T cruzi inh 55.2
COc1ccc(S(=O)(=O)NC2CCCCCC2)cc1C(N)=O	none
COc1ccc(NC(=O)CN(C)C(=O)C2(c3ccccc3)CCCC2)cc1	none (no result: PolyA inhibitor, T cruzi inh, HIF act, Calb FLC)
CN(C)Cc1nc2ccccc2c(=O)n1Cc1nc(C(C)(C)C)cs1	none (no result: PolyA inhibitor, T cruzi inh, HIF act, Calb FLC)
O=C(CN(c1cccc(C(F)(F)F)c1)S(=O)(=O)c1ccc(Cl)c([N+](=O)[O-])c1)NCc1ccc(F)cc1	CSC inhib 185.5
Clc1ccc2nc(-c3cccc(SC4CCCCC4)c3)c(NCc3ccccc3)n2c1	none
CCOc1ccc(S(=O)(=O)N2CCCCC2)cc1NC(=O)Cc1ccsc1	none (no result: PolyA inhibitor, CSC inhib, T cruzi inh, HIF act, Calb FLC)
CC(=O)c1ccc(N2CCN(C(=O)c3cc(-c4cccnc4)nc4ccc(Br)cc34)CC2)cc1	T cruzi inh 59.5
COc1ccc(N2CCc3c(C)nc4c(OC)cc(OC)cc4c32)cc1	T cruzi inh 73 (no result: CSC inhib, Beta cell apopt)
COc1cc(CN2CCN(Cc3ccc(C(F)(F)F)cc3)CC2)cc(OC)c1OC	none
c1cnc2ccc(C(c3nnnn3C3CCCCC3)N3CCCCC3)cc2c1 (stereo not drawn)	none
COC(=O)c1[nH]c2cc(C)ccc2c1NC(=O)CN1CCN(c2ccccc2OC)CC1	none
Cc1nc(C(=O)NNC(=O)c2c(-c3c(Cl)cccc3Cl)noc2C)cs1	Beta cell apopt 86
N#CC1(c2ccccc2)CCN(S(=O)(=O)c2ccc(OC(F)(F)F)cc2)CC1	none
CCOC(=O)c1c(NC(=S)N2CCCCC2)sc2c1CCN(C(=O)OCC)C2	CSC inhib 93
Oc1c(C(Nc2nccs2)c2ccc(C(F)(F)F)cc2)ccc2cccnc12 (stereo not drawn)	HIF act 58.4, Calb FLC 102.5 (no result: CSC inhib, Beta cell apopt)
Cc1ccc(-c2csc(NC(=O)c3ccc([N+](=O)[O-])o3)n2)cc1	CSC inhib 127.2, T cruzi inh 69.6
